Here are results for 27 compounds from ChEMBL document CHEMBL1145162, “6-aryl-8H-indeno[1,2-d]thiazol-2-ylamines: A1 adenosine receptor agonist allosteric enhancers having improved potency” (J Med Chem, 2005).

For assay [1], the target named is T1, Adenosine receptor A1 (Homo sapiens) (UniProt P30542).
T1 sequence (whole entry): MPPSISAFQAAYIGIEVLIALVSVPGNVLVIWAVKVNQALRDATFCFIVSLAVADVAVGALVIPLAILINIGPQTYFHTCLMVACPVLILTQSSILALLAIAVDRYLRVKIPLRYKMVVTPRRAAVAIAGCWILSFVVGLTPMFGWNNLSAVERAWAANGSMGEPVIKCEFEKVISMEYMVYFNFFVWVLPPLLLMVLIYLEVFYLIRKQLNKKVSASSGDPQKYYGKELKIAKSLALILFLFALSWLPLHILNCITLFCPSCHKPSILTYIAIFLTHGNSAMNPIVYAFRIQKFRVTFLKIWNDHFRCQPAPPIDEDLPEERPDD
The assay can be described thus: In vitro allosteric enhancer (AE) activity for adenosine A1 receptor at 50 uM. The method in brief: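 Single-point screen on membranes from CHO-K1 cells stably expressing hA1AR. Candidate enhancer was added at 50 μM final for 5 min. Dissociation was then started with 8-cyclopentyltheophylline plus GTPγS and run 10 min. Score = % specific agonist binding remaining; two to three assays, each in triplicate.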

The target of assay [2] is Adenosine receptor A2a (Homo sapiens) (UniProt P29274). The assay can be described thus: In vitro allosteric enhancer (AE) activity for adenosine A2A receptor at 50 uM.
Assay [3] has as its target T2, Adenosine receptor A3 (Homo sapiens) (UniProt P0DMS8).
T2 sequence (whole entry): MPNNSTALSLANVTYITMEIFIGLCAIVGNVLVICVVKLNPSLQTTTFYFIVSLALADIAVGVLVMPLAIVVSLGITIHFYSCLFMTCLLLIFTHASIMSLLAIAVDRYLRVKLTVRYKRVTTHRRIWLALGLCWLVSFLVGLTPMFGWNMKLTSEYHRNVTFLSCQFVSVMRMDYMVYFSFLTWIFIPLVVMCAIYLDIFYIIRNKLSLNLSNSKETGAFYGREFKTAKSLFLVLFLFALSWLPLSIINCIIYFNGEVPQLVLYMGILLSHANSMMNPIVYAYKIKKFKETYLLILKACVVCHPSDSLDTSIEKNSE
The assay can be described thus: In vitro allosteric enhancer (AE) activity for adenosine A3 receptor at 50 uM.

The target in assay [4] is T1, Adenosine receptor A1 (Homo sapiens). The assay can be described thus: Allosteric enhancer activity against adenosine A1 receptor.
The target is the same in assay [5]. As to the kind of experiment: In vitro allosteric enhancer (AE) activity for adenosine A1 receptor maximal score from curve fitting.
The target in another assay is T3, Adenosine receptor A1 (Homo sapiens, UniProt P30542).
T3 sequence (P30542 whole entry): T1 sequence (whole entry)
As to the kind of experiment: Antagonist activity against adenosine A1 receptor. It counts as functional. Also noted: concentration or dose not given beside the values. The method in brief:
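Equilibrium binding on CHO-K1 hA1AR membranes (15 μg) in 10 mM HEPES pH 7.4, 1 mM EDTA, 1 U/mL adenosine deaminase, 4 nM [3H]CPX. Mixed with an equal volume of 200 μM enhancer in HEPES–10% DMSO; 200 μM NECA for nonspecific binding. Incubated 3 h at room temperature, then filtered.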

The structures appear in SMILES notation.

Sequence of Adenosine receptor A2a (Homo sapiens) (P29274 whole entry): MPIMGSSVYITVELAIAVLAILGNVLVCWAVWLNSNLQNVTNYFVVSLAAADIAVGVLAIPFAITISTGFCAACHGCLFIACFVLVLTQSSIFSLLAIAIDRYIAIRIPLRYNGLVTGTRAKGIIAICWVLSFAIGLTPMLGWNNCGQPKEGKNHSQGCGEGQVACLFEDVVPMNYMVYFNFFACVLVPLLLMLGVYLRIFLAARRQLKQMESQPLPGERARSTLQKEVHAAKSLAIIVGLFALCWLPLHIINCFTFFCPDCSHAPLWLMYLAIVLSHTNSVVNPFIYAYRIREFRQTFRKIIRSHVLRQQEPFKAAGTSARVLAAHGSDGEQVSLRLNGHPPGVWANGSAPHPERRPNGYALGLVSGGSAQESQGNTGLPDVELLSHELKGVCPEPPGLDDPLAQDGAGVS

On to `Nc1nc2c(s1)Cc1cc(-c3cccc4ccccc34)ccc1-2`, for which the Alloste ic enhan er (AE) in assay [1] was 61.2%; in assay [2] it was 0%; in assay [3] it was 4.2%. Besides, the EC50 in assay [4] is 3 µM. Also, in assay [5], the Allosteric enhancer (AE) stood at 65.6%. The Inhibition at Adenosine receptor A1 was more than 13%.

`COc1ccccc1-c1ccc2c(c1)Cc1sc(N)nc1-2`: the Alloste ic enhan er (AE) in assay [1] came to 38%; in assay [2] it was 0%; in assay [3] it was 1%. For the same compound, in assay [4], the EC50 is more than 10 µM. At Adenosine receptor A1, this compound gave an Inhibition of 43.5%.

Take `COc1ccc2cc(-c3ccc4c(c3)Cc3sc(N)nc3-4)ccc2c1`: the results for the Alloste ic enhan er (AE) in assay [1], in assay [2] and in assay [3] were 24.4%, 0% and 0%, respectively.

For the compound `Nc1nc2c(s1)Cc1cc(-c3cccs3)ccc1-2`, the Alloste ic enhan er (AE) in assay [1] was 32%; in assay [2], 0%; in assay [3], 1.8%.

For `Cc1ccc(-c2ccc3c(c2)Cc2sc(N)nc2-3)cc1C`, the figures for the Alloste ic enhan er (AE) in assay [1], in assay [2] and in assay [3] were 52%, 0% and 0%, respectively. Besides, in assay [4], the 50% effective concentration (EC50) was more than 10 µM. The same compound registered an Inhibition on Adenosine receptor A1 of 30.1%.

Consider `Cc1cc(C)cc(-c2ccc3c(c2)Cc2sc(N)nc2-3)c1`, for which the Alloste ic enhan er (AE) was 10.5% in assay [1], 0% in assay [2] and 0% in assay [3]. Further, the EC50 in assay [4] is more than 10 µM. The compound also showed an Inhibition on Adenosine receptor A1 of more than 8.7%.

Consider `Nc1nc2c(s1)Cc1cc(-c3ccsc3)ccc1-2`, for which the Alloste ic enhan er (AE) in assay [1] amounted to 68.8%; in assay [2], 0%; in assay [3] it was 3.8%.

For `Nc1nc2c(s1)Cc1cc(-c3cccc([N+](=O)[O-])c3)ccc1-2`, the Alloste ic enhan er (AE) in assay [1] is 13%; in assay [2] it was 0%; in assay [3], 0%. Also, the EC50 in assay [4] was more than 10 µM. In addition, at Adenosine receptor A1, the Inhibition is 8.3%.

As to `Nc1nc2c(s1)Cc1cc(-c3cccc(F)c3)ccc1-2`, the Alloste ic enhan er (AE) in assay [1] was 42.8%; in assay [2] it was 0%; in assay [3], 3.6%. In assay [4], the EC50 is more than 10 µM. The Inhibition at Adenosine receptor A1 is more than 10%.

As to `Nc1nc2c(s1)Cc1cc(-c3ccc(C(F)(F)F)cc3)ccc1-2`, the Alloste ic enhan er (AE) in assay [1] stood at 8.9%; in assay [2], 0%; in assay [3], 0%. Moreover, the EC50 in assay [4] is more than 10 µM. The compound also yielded an Inhibition at Adenosine receptor A1 of more than 10%.

As to `Nc1nc2c(s1)Cc1cc(-c3cccc(O)c3)ccc1-2`, the Alloste ic enhan er (AE) came out at 10% in assay [1], 0% in assay [2] and 1% in assay [3]. Besides, the EC50 in assay [4] is more than 10 µM. The same compound registered an Inhibition on Adenosine receptor A1 of 36.7%.

For `Cc1ccc(C)c(-c2ccc3c(c2)Cc2sc(N)nc2-3)c1`, the Alloste ic enhan er (AE) came out at 47.7% in assay [1], 0% in assay [2] and 0% in assay [3]. Further, the EC50 in assay [4] came to 7.3 µM. Moreover, the Allosteric enhancer (AE) in assay [5] is 51%. For the same compound, the Inhibition on Adenosine receptor A1 was more than 10%.

As to `Nc1nc2c(s1)Cc1cc(-c3cccc(Cl)c3)ccc1-2`, the Alloste ic enhan er (AE) in assay [1] was 22.7%; in assay [2], 0%; in assay [3], 1%. In addition, the EC50 in assay [4] is more than 10 µM. This compound yielded an Inhibition on Adenosine receptor A1 of more than 10%.

As to `Nc1nc2c(s1)Cc1cc(-c3ccccc3Cl)ccc1-2`, the figures for the Alloste ic enhan er (AE) in assay [1], in assay [2] and in assay [3] were 36.7%, 0% and 0%, respectively. In addition, the EC50 in assay [4] was more than 10 µM. On Adenosine receptor A1, this compound displayed an Inhibition of more than 10%.

Turning to `Nc1nc2c(s1)Cc1cc(-c3ccccc3F)ccc1-2`, the figures for the Alloste ic enhan er (AE) in assay [1], in assay [2] and in assay [3] were 4.9%, 0% and 3.6%, respectively. Moreover, the EC50 in assay [4] is more than 10 µM. On Adenosine receptor A1, this compound came in with an Inhibition of 13.2%.

In the case of `Nc1nc2c(s1)Cc1cc(-c3ccc(O)cc3)ccc1-2`, the Alloste ic enhan er (AE) in assay [1] was 4%; in assay [2], 0%; in assay [3] it was 1%. Further, in assay [4], the EC50 was more than 10 µM. For the same compound, the Inhibition at Adenosine receptor A1 was determined as 36.7%.

Consider `COc1ccc(-c2ccc3c(c2)Cc2sc(N)nc2-3)c(OC)c1`, for which the Alloste ic enhan er (AE) in assay [1] came to 73%; in assay [2] it was 0%; in assay [3] it was 1.9%. For the same compound, the EC50 in assay [4] was more than 10 µM. In addition, the Inhibition on Adenosine receptor A1 is 16%.

With `COc1cccc(-c2ccc3c(c2)Cc2sc(N)nc2-3)c1`, the figures for the Alloste ic enhan er (AE) in assay [1], in assay [2] and in assay [3] were 64%, 0% and 1.8%, respectively. Further, the EC50 in assay [4] was more than 10 µM. The same compound gave an Inhibition on Adenosine receptor A1 of 19.3%.

As to `Nc1nc2c(s1)Cc1cc(-c3ccccc3)ccc1-2`, the Alloste ic enhan er (AE) in assay [1] was determined as 8.2%; in assay [2], 0%; in assay [3], 1.6%. The EC50 in assay [4] is more than 10 µM. In addition, the Inhibition at Adenosine receptor A1 is more than 10%.

Take `Nc1nc2c(s1)Cc1cc(-c3ccc4ccccc4c3)ccc1-2`: the Alloste ic enhan er (AE) in assay [1] was 38.6%; in assay [2], 0%; in assay [3], 4.5%. Further, the EC50 in assay [4] was more than 10 µM. The same compound returned an Inhibition at Adenosine receptor A1 of more than 4.2%.

Turning to `Nc1nc2c(s1)Cc1cc(-c3cccc(C(F)(F)F)c3)ccc1-2`, the Alloste ic enhan er (AE) in assay [1] was determined as 15.8%; in assay [2], 0%; in assay [3], 0%. Also, the EC50 in assay [4] was more than 10 µM. For the same compound, on Adenosine receptor A1, the Inhibition is more than 10%.

For the compound `Cc1sc(N)c(C(=O)c2cccc(C(F)(F)F)c2)c1C`, the Alloste ic enhan er (AE) was determined as 20% in assay [1], 0% in assay [2] and 5% in assay [3]. Besides, the EC50 in assay [4] is more than 10 µM.

Regarding `Cc1ccccc1-c1ccc2c(c1)Cc1sc(N)nc1-2`, the Alloste ic enhan er (AE) in assay [1] is 36.6%; in assay [2], 0%; in assay [3] it was 0%. Moreover, in assay [4], the EC50 is more than 10 µM. The Inhibition on Adenosine receptor A1 came out at 34.4%.

As to `Nc1nc2c(s1)Cc1cc(-c3ccc(F)cc3)ccc1-2`, the Alloste ic enhan er (AE) in assay [1] was 54.4%; in assay [2], 0%; in assay [3] it was 11.8%. Further, the EC50 in assay [4] is more than 10 µM. Besides, the Inhibition on Adenosine receptor A1 was more than 10%.

With `COc1ccc(-c2ccc3c(c2)Cc2sc(N)nc2-3)c(OC)c1OC`, the Alloste ic enhan er (AE) is 64.5% in assay [1], 0.3% in assay [2] and 0% in assay [3]. Moreover, in assay [4], the EC50 was more than 10 µM. On Adenosine receptor A1, this compound had an Inhibition of 18%.

On to `Nc1nc2c(s1)Cc1cc(-c3cc4ccccc4o3)ccc1-2`, for which the Alloste ic enhan er (AE) was found to be 51% in assay [1], 0.8% in assay [2] and 11.9% in assay [3].

With `COc1cc(-c2ccc3c(c2)Cc2sc(N)nc2-3)cc(OC)c1OC`, the Alloste ic enhan er (AE) came to 23.3% in assay [1], 0% in assay [2] and 0.8% in assay [3]. For the same compound, in assay [4], the EC50 was more than 10 µM. Moreover, on Adenosine receptor A1, the Inhibition worked out at 11.8%.

What is called EC50 is the concentration at which the effect is half-maximal. What is called Inhibition is the share of the control response that was lost under treatment.
